Here are results for two compounds from PMC5731780 (Structure (London, England : 1993), 2017).

Series [1] relates to Rpn11 in purified proteasome. The experiment in a line: Proteasome/Rpn11 inhibition assay. Type of series: biochemical, human. In outline: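 Human erythrocyte proteasome was used with Ub4pep substrate: His6, four head-to-tail Ub repeats and a 30-mer peptide whose cysteine carried Oregon Green 488. Compounds were screened at 10 μM. IC50 came from 0–100 μM series in quadruplicate.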

A further series concerns CFTR ubiquitination. The experiment in a line: In vitro CFTR ubiquitination assay. Type of series: biochemical, yeast.
The target in series [2] is T1, Ub (Homo sapiens, UniProt P0CG48). The experiment in a line: NMR titration of 15N-labeled Ub. Type of series: binding.
For series [3], the target named is T2, Ub^72 (Homo sapiens, UniProt P0CG48). The experiment in a line: NMR titration of 15N-labeled Ub^72. Type of series: binding. In a few lines: (§1)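 Unlabeled ubistatin was added in increasing amounts to 15N-labeled Ub variant in 20 mM phosphate (pH 6.8), 0.02% NaN3, 5% D2O at 23°. Binding was followed in 1H-15N HSQC or SOFAST-HMQC spectra. Signal shifts were quantified as CSPs and fitted against bound fraction to give Kd.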

Series [4] deals with T3, Ub^R74A (Homo sapiens, UniProt P0CG48, R74A). The experiment in a line: NMR titration of 15N-labeled Ub^R74A. Type of series: binding. In a few lines: as §1
Series [5] deals with T4, Ub^R74E (Homo sapiens, UniProt P0CG48, R74E). The experiment in a line: NMR titration of 15N-labeled Ub^R74E. Type of series: binding. In outline: as §1
Another series concerns the target Ub^R42E (Homo sapiens, UniProt P0CG48, R42E). The experiment in a line: NMR titration of 15N-labeled Ub^R42E. The series is classed as binding. To be noted: read-out: Dissociation constant, Ub^R42E (NMR titration); Table 2. In a few lines: (§2)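 Ub point mutants were made by PCR mutagenesis of human wild-type Ub in pET3a, with DpnI digestion and sequence verification. Increasing amounts of unlabeled ubistatin were titrated into 15N-labeled protein in 20 mM phosphate pH 6.8, 0.02% NaN3, 5% D2O, at 23°. Signal shifts and attenuations were tracked in 1H-15N HSQC or SOFAST-HMQC spectra, and spectral perturbations were quantified at each titration step.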

The target of series [6] is T5, Ub^R42E,R72E (Homo sapiens, UniProt P0CG48, R42E/R72E). The experiment in a line: NMR titration of 15N-labeled Ub^R42E,R72E. Type of series: binding. In a few lines:
as §2

For series [7], the target named is T1, Ub. The experiment in a line: ubiB fluorescence anisotropy titration with Ub. The series is classed as binding. Conditions: read-out: Kd, Ub (fluorescence anisotropy). In outline:
(§3)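 Fluorescence anisotropy was measured at 21°C in PBS pH 7.4. ubiB was held at 1 μM for Ub2 titrations and 10 μM for Ub, while Ub or Ub2 was varied. Readings were taken in T-configuration, excitation 386 nm, emission 485 nm. Anisotropy change was fitted to a single-site binding model for Kd.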
A general note: Polarisation of emitted light reports the rotation of a fluorescent probe.

The target in series [8] is T6, K48-Ub2 (Homo sapiens, UniProt P0CG48). The experiment in a line: ubiB fluorescence anisotropy titration with K48-Ub2. To be noted: read-out: Kd, K48-Ub2 (fluorescence anisotropy). The series is classed as binding. In outline: as §3
The target in the next series is K11-Ub2 (Homo sapiens, UniProt P0CG48). The experiment in a line: ubiB fluorescence anisotropy titration with K11-Ub2. To be noted: read-out: Kd, K11-Ub2 (fluorescence anisotropy). The series is classed as binding. In a few lines:
as §3

In a further series the target is K63-Ub2. The experiment in a line: ubiB fluorescence anisotropy titration with K63-Ub2. Type of series: binding, human. Conditions: read-out: Kd, K63-Ub2 (fluorescence anisotropy). In a few lines: as §3
Series [9] deals with T1, Ub. The experiment in a line: 15N T1 relaxation of Ub with ubistatin. To be noted: mean (SD) over residues in structured regions. The series is classed as binding. In a few lines:
(§4)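 15N T1 longitudinal relaxation measured with standard pulse sequences at 23°, 600 and 800 MHz with cryoprobes. 15N-labeled human Ub or K48-linked Ub2 was free or mixed with ubistatin in 20 mM phosphate buffer pH 6.8 with 0.02% (w/v) NaN3 and 5% D2O. Values are means with standard deviations averaged over residues in structured regions.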

In series [10] the target is T2, Ub^72. The experiment in a line: 15N T1 relaxation of Ub^72 with ubistatin. Type of series: binding. Conditions: mean (SD). In outline:
(§5)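 Human Ub and its point mutants were expressed from pET3a and made by PCR mutagenesis. Samples were in 20 mM phosphate buffer (pH 6.8) with 0.02% (w/v) NaN3 and 5% D2O. 15N T1 was measured at 23° on 600 and 800 MHz spectrometers with cryoprobes, using standard pulse sequences.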

The target of series [11] is T3, Ub^R74A. The experiment in a line: 15N T1 relaxation of Ub^R74A with ubistatin. Type of series: binding. Conditions: mean (SD). In a few lines:
as §5

The target of series [12] is T4, Ub^R74E. The experiment in a line: 15N T1 relaxation of Ub^R74E with ubistatin. Type of series: binding. To be noted: mean (SD). In outline: as §5
Series [13] has as its target T5, Ub^R42E,R72E. The experiment in a line: 15N T1 relaxation of Ub^R42E,R72E with ubistatin. The series is classed as binding. Conditions: mean (SD). In outline:
as §5

For series [14], the target named is T6, K48-Ub2. The experiment in a line: 15N T1 relaxation of K48-Ub2 with ubistatin. Type of series: binding. To be noted: mean (SD). In a few lines:
as §4

Series [15] addresses T1, Ub. The experiment in a line: SANS of Ub with ubiB. Type of series: binding. Conditions: equimolar ubiB.
Series [16] concerns the target T6, K48-Ub2. The experiment in a line: SANS of K48-Ub2 with ubiB. The series is classed as binding. To be noted: equimolar ubiB.
For series [17], the target named is T1, Ub. The experiment in a line: NMR competition assay against ubiquilin-1 UBA domain for Ub. The series is classed as binding. To be noted: up to 3-fold molar excess.
The target in series [18] is T6, K48-Ub2. The experiment in a line: NMR competition assay against ubiquilin-1 UBA domain for K48-Ub2. Type of series: binding.
For the next series, the system named is Ubp6. The experiment in a line: Gel-based assay of K48-Ub2 disassembly by Ubp6. The series is classed as biochemical, yeast.
Another series has as its system Cezanne (OTUD7B). The experiment in a line: Gel-based assay of K11-Ub2 disassembly by Cezanne. The series is classed as biochemical. Conditions: stoichiometric ubiB.
The test system of a further series is OTUB1. The experiment in a line: Gel-based assay of K48-Ub2 disassembly by OTUB1. To be noted: stoichiometric ubiB. The series is classed as biochemical.
A further series has as its system AMSH. The experiment in a line: Gel-based assay of K63-Ub2 disassembly by AMSH. Conditions: stoichiometric ubiB. Type of series: biochemical.
Another series deals with yeast 26S proteasome. The experiment in a line: Gel-based assay of DUB activity of 26S proteasome. Type of series: biochemical.
Another series relates to HeLa and RCC4 cells. The experiment in a line: ubiB internalization in live cells by fluorescence microscopy. The series is classed as cell-based, human. To be noted: 10 μM ubiB, 6 hrs. In outline:
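HeLa and RCC4 cells were grown in DMEM/10% FBS on glass-bottom dishes, exposed to 10 μM ubiB for 6 hrs, and washed three times in PBS. Plasma membrane was stained with Texas Red wheat germ agglutinin (1:500, 15 min). Live cells were imaged by confocal Z-stacks (63× oil), with 405 nm excitation for ubiB and 555 nm for the membrane probe.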

The test system of a further series is HeLa cells. The experiment in a line: Perturbation of the Ub landscape in cells. Type of series: cell-based, human.

“And” between values parts separate entries of the source, which are not always exact repeats. Equal values may be shown once.

As to `O=S(=O)(O)c1ccc2c(ccc3nn(-c4ccc(/C=C/c5ccc(-n6nc7ccc8cc(S(=O)(=O)O)ccc8c7n6)cc5S(=O)(=O)O)c(S(=O)(=O)O)c4)nc32)c1` [ubiB, Ubistatin B], the inhibition of deubiquitination in series [1] (at 1 μM ubiB) is reported as ~50%. Also, the IC50 (commonly the midpoint of a concentration-inhibition curve) in series [1] (read-out: IC50, DUB activity of Rpn11 in purified proteasome, deubiquitination) is 1.1 µM and 1 µM; in the series with CFTR ubiquitination (read-out: IC50, CFTR ubiquitination, titration of ubiB), ~10 µM and 10 µM. For the same compound, the “concentration required for complete inhibition of ubiquitination” value in the series on CFTR ubiquitination was ≥ 100 µM. In the series with CFTR ubiquitination (100 μM compound, 26°C, 60 min), the “CFTR protein modified (ubiquitinated), DMSO control = 100%” value worked out at 18±2%. Besides, the inhibition of ubiquitination with CFTR ubiquitination (at 1 μM ubiB) is 5-10%. Moreover, the Kd on Ub [2] (read-out: Dissociation constant, Ub (NMR titration), Table 2) is 11.3 µM; on Ub^72 [3] (read-out: Dissociation constant, Ub^72 (NMR titration), Table 2), 73.1 µM; at Ub^R74A [4] (read-out: Dissociation constant, Ub^R74A (NMR titration), Table 2), 40.3 µM; on Ub^R74E [5] (read-out: Dissociation constant, Ub^R74E (NMR titration), Table 2), 67.6 µM; on Ub^R42E, 396 µM; at Ub^R42E,R72E [6] (read-out: Dissociation constant, Ub^R42E,R72E (NMR titration), Table 2) it was > 1000 µM. Besides, the Kd at Ub [7] is 14 ± 1.6 µM; at K48-Ub2 [8], 0.264 ± 0.023 µM; at K11-Ub2, 1.83 ± 0.05 µM; on K63-Ub2 it was 4.88 ± 0.22 µM. Besides, the “direct binding to 15N Ub by CSPs” value at Ub [2] (starting Ub 1 mM) is “produced CSPs in and around Ub's hydrophobic patch”. Further, the “decrease in binding affinity, Ub^72 vs Ub” value at Ub^72 [3] came to 6 fold. Further, the “weakening of ubiB binding, Ub^R74A vs Ub” value on Ub^R74A [4] is 3.5 fold. Further, on Ub^R74E [5], the “weakening of ubiB binding, Ub^R74E vs Ub” value came to 6 fold. For the same compound, the “binding to Ub^R42E,R72E” value at Ub^R42E,R72E [6] is listed as “only negligible CSPs”. For the same compound, the “15N T1 of Ub in the presence of ubistatin” value on Ub [9] is 660 ± 25 ms. Moreover, the “15N T1 of Ub^72 in the presence of ubistatin” value at Ub^72 [10] is on record as 482 (28) ms. Besides, the “15N T1 of Ub^R74A in the presence of ubistatin” value on Ub^R74A [11] is listed as 544 (26) ms. On Ub^R74E [12], the “15N T1 of Ub^R74E in the presence of ubistatin” value is on record as 556 (28) ms. For the same compound, the “15N T1 of Ub^R42E,R72E in the presence of ubistatin” value on Ub^R42E,R72E [13] is 493 (27) ms. For the same compound, the “15N T1 of K48-Ub2 in the presence of ubistatin” value at K48-Ub2 [14] is recorded as 942 (66) ms. Besides, at Ub [15], the “Radius of gyration (Rg) of Ub + ubiB” value was 17.4 (0.1) Å. For the same compound, the “Radius of gyration (Rg) of K48-Ub2 + ubiB” value on K48-Ub2 [16] is reported as 20.1 (0.1) Å. The “competition with UBA for binding to Ub” value on Ub [17] was “outcompetes UBA for binding to Ub”. The “competition with UBA for binding to K48-Ub2” value at K48-Ub2 [18] is “outcompeted UBA for binding to K48-Ub2”. Besides, the “effect on disassembly of K48-Ub2 by Ubp6” value with Ubp6 is given as “concentration-dependent effect”. Moreover, the “disassembly of K11-Ub2 by Cezanne (OTUD7B)” value in the series with Cezanne (OTUD7B) was “prevented”. Further, the “disassembly of K48-Ub2 by OTUB1” value in the series with OTUB1 is recorded as “prevented”. Moreover, in the series with AMSH, the “disassembly of K63-Ub2 by AMSH” value was “prevented”. For the same compound, the “disassembly of K11-Ub6+ by 26S proteasome” value with yeast 26S proteasome (20 hr time course) is reported as “only trace amounts of cleavage intermediates appeared”. In addition, the “processing of Ubch5b-Ubn by 26S proteasome” value in the series with yeast 26S proteasome (K11, K48, K63 linkage-specific antibodies) was “preserved all three linkage types”. Further, the “toxicity judged by cell morphology” value with HeLa and RCC4 cells is listed as “not toxic”. In the series with HeLa and RCC4 cells (no chemical permeabilization), the “cell internalization” value is “distinct ubiB fluorescence at and within the boundaries of the fluorescently labeled plasma membrane”. Moreover, the “Ub conjugates below 70 kDa” value in the series with HeLa cells (2 μM ubiB, 8 hrs) is given as “greatly diminished”. Further, the “Ub conjugates, RIPA lysis, Western blot” value in the series with HeLa cells (6 hrs ubiB treatment) is “increases the amount of Ub conjugates”.

`O=S(=O)(O)c1cccc2cccc(Nc3ccccc3)c12` [ANS, 8-anilinonaphthalene-1-sulfonic acid, reference compound]: at Ub [2], the “CSPs in Ub upon titration” value was < 0.1 ppm.
